Assay results published in ChEMBL document CHEMBL4837207, “Discovery of pyrrolo[2,3-d]pyrimidine derivatives as potent Axl inhibitors: Design, synthesis and biological evaluation” (Eur J Med Chem, 2021).

Tests used:
[1] = Half life in Sprague-Dawley rat at 3 mg/kg, po via gavage measured up to 24 hrs by LC-MS analysis; format: ADME, organism-based; conditions: in vivo
How it was run: (§1)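 Male Sprague-Dawley rats (n = 3) dosed once by oral gavage at 3 mg/kg as a solution in 5% DMSO/95% (0.5% CMC-Na). Blood sampled at 0.25, 0.5, 1, 2, 4, 6, 8 and 24 h, kept on wet ice, serum separated by centrifugation and stored at -20 °C. Serum levels measured by LC-MS/MS; parameters reported as means.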

[2] = Inhibition of ABL (unknown origin) by ELISA; parameters: species or system Homo sapiens
[3] = molecular target: T1, Tyrosine-protein kinase receptor UFO (Homo sapiens, UniProt P30530); test: Inhibition of AXL (unknown origin) by ELISA
T1 sequence (P30530 whole entry): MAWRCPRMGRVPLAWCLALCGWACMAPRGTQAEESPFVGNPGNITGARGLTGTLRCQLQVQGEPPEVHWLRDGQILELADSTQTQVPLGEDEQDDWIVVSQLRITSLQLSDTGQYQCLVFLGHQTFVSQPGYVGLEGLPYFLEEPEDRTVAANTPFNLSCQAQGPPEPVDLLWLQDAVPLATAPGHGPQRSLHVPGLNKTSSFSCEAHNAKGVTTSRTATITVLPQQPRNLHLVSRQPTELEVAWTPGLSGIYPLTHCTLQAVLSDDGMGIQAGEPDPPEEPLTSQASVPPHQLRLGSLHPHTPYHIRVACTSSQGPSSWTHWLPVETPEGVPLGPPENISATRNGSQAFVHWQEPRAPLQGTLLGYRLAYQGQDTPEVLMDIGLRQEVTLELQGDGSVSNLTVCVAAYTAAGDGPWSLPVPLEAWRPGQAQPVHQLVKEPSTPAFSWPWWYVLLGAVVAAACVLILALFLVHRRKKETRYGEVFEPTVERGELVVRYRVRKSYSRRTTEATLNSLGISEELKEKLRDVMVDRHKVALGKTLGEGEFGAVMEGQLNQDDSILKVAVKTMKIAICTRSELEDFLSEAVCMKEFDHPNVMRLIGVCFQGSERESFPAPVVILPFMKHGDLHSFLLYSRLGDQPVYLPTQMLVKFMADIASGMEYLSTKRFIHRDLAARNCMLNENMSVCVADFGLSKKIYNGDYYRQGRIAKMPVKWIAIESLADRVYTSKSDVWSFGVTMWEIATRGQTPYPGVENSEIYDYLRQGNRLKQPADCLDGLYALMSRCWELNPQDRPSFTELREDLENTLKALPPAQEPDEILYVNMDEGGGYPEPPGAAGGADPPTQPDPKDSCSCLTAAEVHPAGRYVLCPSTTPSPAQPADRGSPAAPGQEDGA

[4] = molecular target: Mast/stem cell growth factor receptor Kit (Homo sapiens, UniProt P10721); test: Inhibition of Kit(unknown origin) by ELISA
[5] = Tmax in Sprague-Dawley rat at 3 mg/kg, po via gavage measured up to 24 hrs by LC-MS analysis; format: ADME, organism-based; conditions: in vivo; how it was run: as §1
[6] = molecular target: T2, Receptor-type tyrosine-protein kinase FLT3 (Homo sapiens, UniProt P36888); test: Inhibition of FLT-3 (unknown origin) by ELISA
T2 sequence (P36888 whole entry): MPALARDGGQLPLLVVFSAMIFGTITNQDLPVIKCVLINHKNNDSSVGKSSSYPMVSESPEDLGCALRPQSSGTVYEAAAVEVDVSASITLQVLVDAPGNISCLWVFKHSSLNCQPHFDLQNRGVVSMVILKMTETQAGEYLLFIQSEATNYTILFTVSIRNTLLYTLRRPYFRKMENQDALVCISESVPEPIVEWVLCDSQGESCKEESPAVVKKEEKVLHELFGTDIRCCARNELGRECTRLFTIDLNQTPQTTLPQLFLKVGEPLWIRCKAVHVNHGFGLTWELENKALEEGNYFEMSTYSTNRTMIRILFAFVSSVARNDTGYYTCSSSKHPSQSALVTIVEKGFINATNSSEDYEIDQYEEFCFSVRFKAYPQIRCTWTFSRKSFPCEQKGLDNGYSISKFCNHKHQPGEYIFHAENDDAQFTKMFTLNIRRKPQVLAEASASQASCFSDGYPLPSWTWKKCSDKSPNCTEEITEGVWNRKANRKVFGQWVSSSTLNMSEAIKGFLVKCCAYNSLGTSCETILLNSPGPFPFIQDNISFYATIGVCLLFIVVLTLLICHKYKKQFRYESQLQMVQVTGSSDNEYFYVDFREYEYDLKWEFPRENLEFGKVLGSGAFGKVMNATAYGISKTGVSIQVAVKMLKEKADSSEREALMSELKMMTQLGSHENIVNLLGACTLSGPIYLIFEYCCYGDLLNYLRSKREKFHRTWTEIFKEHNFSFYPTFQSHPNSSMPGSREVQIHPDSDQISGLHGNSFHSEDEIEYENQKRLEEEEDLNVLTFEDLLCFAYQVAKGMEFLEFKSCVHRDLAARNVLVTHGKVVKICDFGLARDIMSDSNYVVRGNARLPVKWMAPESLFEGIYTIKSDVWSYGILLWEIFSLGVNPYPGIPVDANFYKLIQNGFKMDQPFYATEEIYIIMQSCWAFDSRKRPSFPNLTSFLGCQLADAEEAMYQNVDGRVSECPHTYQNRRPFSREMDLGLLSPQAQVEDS

[7] = molecular target: Platelet-derived growth factor receptor beta (Homo sapiens, UniProt P09619); test: Inhibition of PDGFRbeta (unknown origin) by ELISA
[8] = molecular target: Hepatocyte growth factor receptor (Homo sapiens, UniProt P08581); test: Inhibition of c-MET (unknown origin) by ELISA
Hepatocyte growth factor receptor, sequence (P08581 whole entry): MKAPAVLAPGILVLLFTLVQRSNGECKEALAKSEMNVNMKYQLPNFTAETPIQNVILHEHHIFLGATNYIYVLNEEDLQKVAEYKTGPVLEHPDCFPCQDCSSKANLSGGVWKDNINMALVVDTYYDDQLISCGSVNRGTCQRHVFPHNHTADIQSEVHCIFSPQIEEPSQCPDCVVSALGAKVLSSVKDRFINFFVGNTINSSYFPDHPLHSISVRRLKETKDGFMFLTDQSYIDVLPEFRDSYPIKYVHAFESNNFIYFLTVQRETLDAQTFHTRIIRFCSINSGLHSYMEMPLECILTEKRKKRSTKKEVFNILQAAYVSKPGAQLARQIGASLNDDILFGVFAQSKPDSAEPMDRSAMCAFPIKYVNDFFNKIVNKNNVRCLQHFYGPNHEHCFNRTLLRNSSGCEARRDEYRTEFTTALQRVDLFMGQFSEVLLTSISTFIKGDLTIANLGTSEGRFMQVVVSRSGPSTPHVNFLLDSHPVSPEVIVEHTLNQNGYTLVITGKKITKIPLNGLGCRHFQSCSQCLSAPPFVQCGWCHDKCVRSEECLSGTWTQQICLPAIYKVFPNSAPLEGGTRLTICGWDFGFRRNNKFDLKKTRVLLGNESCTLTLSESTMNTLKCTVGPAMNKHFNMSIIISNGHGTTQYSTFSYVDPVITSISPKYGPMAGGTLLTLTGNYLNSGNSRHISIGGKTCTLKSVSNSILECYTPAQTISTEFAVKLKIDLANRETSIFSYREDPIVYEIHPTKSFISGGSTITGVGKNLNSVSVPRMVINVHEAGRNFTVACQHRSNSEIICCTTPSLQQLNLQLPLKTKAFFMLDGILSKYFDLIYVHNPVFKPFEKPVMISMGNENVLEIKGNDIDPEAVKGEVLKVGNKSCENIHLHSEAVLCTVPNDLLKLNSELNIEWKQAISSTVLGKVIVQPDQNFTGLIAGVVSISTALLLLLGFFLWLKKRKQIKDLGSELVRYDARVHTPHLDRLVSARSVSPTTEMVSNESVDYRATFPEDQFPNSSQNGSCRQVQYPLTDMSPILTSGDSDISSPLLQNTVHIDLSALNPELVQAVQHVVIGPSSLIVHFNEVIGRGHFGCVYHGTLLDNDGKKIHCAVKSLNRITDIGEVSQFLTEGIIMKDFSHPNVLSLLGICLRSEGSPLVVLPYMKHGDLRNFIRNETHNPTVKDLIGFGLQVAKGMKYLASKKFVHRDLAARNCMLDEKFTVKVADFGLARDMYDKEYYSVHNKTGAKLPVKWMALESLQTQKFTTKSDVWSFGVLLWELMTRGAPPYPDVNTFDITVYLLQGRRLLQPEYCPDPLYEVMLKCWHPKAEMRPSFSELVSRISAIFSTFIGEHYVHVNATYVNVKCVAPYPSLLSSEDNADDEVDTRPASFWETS

Mast/stem cell growth factor receptor Kit, sequence (P10721 whole entry): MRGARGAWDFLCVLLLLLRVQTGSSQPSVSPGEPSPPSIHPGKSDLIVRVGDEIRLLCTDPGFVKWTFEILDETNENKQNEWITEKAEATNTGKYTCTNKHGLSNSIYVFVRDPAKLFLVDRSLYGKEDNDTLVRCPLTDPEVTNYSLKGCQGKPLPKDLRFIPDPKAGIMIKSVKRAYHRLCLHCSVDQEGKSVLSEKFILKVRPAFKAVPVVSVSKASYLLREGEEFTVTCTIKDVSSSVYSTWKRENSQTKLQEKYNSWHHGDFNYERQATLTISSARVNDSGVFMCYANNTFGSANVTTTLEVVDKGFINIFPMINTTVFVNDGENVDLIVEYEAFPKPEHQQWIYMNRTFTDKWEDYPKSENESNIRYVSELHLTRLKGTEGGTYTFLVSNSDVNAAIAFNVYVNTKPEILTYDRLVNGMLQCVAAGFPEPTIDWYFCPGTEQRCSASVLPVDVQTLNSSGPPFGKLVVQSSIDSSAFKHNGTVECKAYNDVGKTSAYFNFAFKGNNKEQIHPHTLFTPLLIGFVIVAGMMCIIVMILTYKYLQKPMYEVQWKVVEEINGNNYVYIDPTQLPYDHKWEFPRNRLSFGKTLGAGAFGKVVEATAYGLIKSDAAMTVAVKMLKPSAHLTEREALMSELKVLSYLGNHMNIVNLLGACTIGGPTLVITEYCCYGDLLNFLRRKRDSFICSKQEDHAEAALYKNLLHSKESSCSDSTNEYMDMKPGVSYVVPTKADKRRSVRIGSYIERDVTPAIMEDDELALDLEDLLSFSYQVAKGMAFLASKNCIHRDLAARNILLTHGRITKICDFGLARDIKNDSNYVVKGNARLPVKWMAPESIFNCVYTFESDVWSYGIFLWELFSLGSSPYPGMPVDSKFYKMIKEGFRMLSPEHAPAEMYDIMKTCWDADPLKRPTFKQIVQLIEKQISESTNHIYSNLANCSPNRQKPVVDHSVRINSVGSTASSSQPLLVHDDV
Platelet-derived growth factor receptor beta, sequence (P09619 whole entry): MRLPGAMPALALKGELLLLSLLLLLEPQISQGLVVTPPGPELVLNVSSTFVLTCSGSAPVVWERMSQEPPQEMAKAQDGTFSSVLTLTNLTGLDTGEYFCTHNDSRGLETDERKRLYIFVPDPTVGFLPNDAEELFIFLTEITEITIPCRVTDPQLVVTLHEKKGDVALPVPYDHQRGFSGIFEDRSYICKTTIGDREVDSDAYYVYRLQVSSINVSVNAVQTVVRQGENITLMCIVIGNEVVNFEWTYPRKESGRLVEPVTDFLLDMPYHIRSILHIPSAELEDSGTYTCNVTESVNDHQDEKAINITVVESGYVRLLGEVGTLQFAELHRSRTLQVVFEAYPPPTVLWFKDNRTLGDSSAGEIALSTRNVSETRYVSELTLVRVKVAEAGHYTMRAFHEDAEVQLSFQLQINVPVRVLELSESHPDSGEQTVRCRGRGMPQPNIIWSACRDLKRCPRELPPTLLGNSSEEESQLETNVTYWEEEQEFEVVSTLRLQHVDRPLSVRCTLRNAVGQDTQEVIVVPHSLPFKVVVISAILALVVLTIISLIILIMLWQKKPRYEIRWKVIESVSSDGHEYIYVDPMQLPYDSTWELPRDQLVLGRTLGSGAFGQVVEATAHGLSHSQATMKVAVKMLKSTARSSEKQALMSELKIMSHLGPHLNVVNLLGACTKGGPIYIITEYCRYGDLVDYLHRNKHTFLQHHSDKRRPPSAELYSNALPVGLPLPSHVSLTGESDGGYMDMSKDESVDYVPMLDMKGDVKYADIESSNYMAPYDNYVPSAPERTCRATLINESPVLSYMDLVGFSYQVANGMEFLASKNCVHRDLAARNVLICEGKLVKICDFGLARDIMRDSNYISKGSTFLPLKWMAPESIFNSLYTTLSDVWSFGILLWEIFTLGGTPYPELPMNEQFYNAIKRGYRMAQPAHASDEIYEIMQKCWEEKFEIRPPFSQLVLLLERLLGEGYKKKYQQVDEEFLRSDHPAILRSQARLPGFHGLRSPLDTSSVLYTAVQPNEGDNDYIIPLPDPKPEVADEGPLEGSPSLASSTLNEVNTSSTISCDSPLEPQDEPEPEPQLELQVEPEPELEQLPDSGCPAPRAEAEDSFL

Compound: CC(C)n1cc(C(=O)Nc2cc(F)c(-c3c[nH]c4ncnc(N)c34)cc2F)c(=O)c(-c2ccc(F)cc2)c1
- half-life [1]: 2.74 h
- IC50 [2]: > 1 µM
- IC50 [3]: < 0.0002 µM
- IC50 [4]: > 1 µM
- Tmax [5]: 1.08 h
- IC50 [6]: > 1 µM
- IC50 [7]: > 1 µM
- IC50 [8]: 0.0045 µM
